# According to ChEMBL document CHEMBL1649147, “Antistaphylococcal activity of dihydrophthalazine antifolates, a family of novel antibacterial drugs” (2009):
# Assays:
# Format in all cases: functional
# [1] = tested on: Staphylococcus epidermidis; test: Antibacterial activity against methicillin-susceptible coagulase-negative Staphylococcus epidermidis 057 after 23 passages by agar dilution method
# Outline: (§1)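 Daily serial passage for up to 50 days at 35°C for 24 h in 1 ml MHB. […] Each transfer used 10 µl from the tube nearest the MIC (1–2 dilutions below) with the same turbidity as the drug-free control. […] MICs were measured by agar dilution, with changes given as log2 steps.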
# Staphylococcus aureus [2] = test: Antibacterial activity against methicillin-resistant and vancomycin-resistant Staphylococcus aureus VRS1 after 25 passages by agar dilution method; outline: as §1
# Staphylococcus aureus [3] = test: Antibacterial activity against methicillin-resistant Staphylococcus aureus 145 after 50 passages by agar dilution method
# Outline: (§2)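 Serial passage under drug. Inoculum was ~1 × 10^6 CFU/ml from overnight MHA growth, in 1 ml MHB at 35°C for 24 h. Drug ranged from 4 log2 steps above to 3 log2 steps below the MIC. […] MIC change is given as log2 steps.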
# [4] = tested on: Staphylococcus epidermidis; test: Antibacterial activity against coagulase-negative Staphylococcus epidermidis 057 after 50 passages by agar dilution method; outline: as §2
# Staphylococcus aureus [5] = test: Antibacterial activity against vancomycin-resistant Staphylococcus aureus VRS1 after 15 passages by agar dilution method; outline: as §1
# [6] = tested on: Staphylococcus epidermidis; test: Antibacterial activity against methicillin-resistant, Linezolid non-susceptible coagulase-negative Staphylococcus epidermidis 345 after 33 passages by agar dilution method; outline: as §1
# [7] = tested on: Staphylococcus epidermidis; test: Antibacterial activity against coagulase-negative Staphylococcus epidermidis 345 after 33 passages by agar dilution method; outline: as §2
# [8] = tested on: Staphylococcus epidermidis; test: Antibacterial activity against methicillin-susceptible coagulase-negative Staphylococcus epidermidis 057 after 15 passages by agar dilution method; outline: as §1
# Staphylococcus aureus [9] = test: Antibacterial activity against methicillin-resistant Staphylococcus aureus 145 after 47 passages by agar dilution method; outline: as §2
compound,measurement,setting,value
COc1cc(Cc2cnc(N)nc2N)cc(/C=C/C(=O)N2N=Cc3ccccc3C2c2cnc(N3CCOCC3)nc2)c1OC (centres undefined),MIC,[1],> 128 µg/mL
same,MIC,Staphylococcus aureus [2],> 128 µg/mL
same,MIC,Staphylococcus aureus [3],128 µg/mL
COc1ncc(C2c3ccccc3C=NN2C(=O)/C=C/c2cc(Cc3cnc(N)nc3N)cc(OC)c2OC)cn1 (centres undefined),MIC,[4],128 µg/mL
same,MIC,Staphylococcus aureus [5],> 128 µg/mL
COc1cc(Cc2cnc(N)nc2N)cc(/C=C/C(=O)N2N=Cc3ccccc3C2c2cnc(N(C)C)nc2)c1OC (centres undefined),MIC,[6],> 128 µg/mL
same,MIC,[7],> 128 µg/mL
same,MIC,[8],> 128 µg/mL
same,MIC,Staphylococcus aureus [9],> 128 µg/mL
